Test results: ChEMBL document CHEMBL4038273, “MAO enzymes inhibitory activity of new benzimidazole derivatives including hydrazone and propargyl side chains” (Eur J Med Chem, 2017)

What was measured:
[1] = test system: Salmonella typhimurium; assay: Genotoxicity in Salmonella typhimurium TA98 assessed as increase in number of revertants at 1.25 mg/ml in absence of aroclor-1254-induced Sprague-Dawley rat liver microsomal S9 fraction by Ames-MPF assay relative to baseline; format: toxicity; details: salmonella enterica subsp. enterica serovar typhimurium, microsomes
Summary of the method: (§1)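 AmesMPF 98/100 fluctuation format with S. typhimurium TA98 (frameshift) and TA100 (base-pair substitution), run with and without S9. Compounds were made up in DMSO at 0.156–5 mg/mL, six levels; solvent control was 4% DMSO. With S9, positive controls were 2-aminoanthracene at 1 µg/mL (TA98) and 2.5 µg/mL (TA100). Wells turned yellow by pH drop were scored positive. Fold over baseline is mean positive wells divided by (zero-dose mean + 1 SD). Student's t-test, p<0.05.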

[2] = test system: Salmonella typhimurium; assay: Genotoxicity in Salmonella typhimurium TA100 assessed as increase in number of revertants at 5 mg/ml in presence of aroclor-1254-induced Sprague-Dawley rat liver microsomal S9 fraction by Ames-MPF assay relative to baseline; format: toxicity; details: salmonella enterica subsp. enterica serovar typhimurium, microsomes; summary of the method: as §1
[3] = biological target: T1, Amine oxidase [flavin-containing] A (Homo sapiens, UniProt P21397); assay: Inhibition of recombinant human MAO-A expressed in baculovirus infected BTI insect cells using tyramine as substrate pretreated for 30 mins followed by substrate addition incubated for 30 mins measured at 5 mins interval by horse-radish peroxidase/amplex red-based fluorometric method
T1 sequence (P21397 whole entry): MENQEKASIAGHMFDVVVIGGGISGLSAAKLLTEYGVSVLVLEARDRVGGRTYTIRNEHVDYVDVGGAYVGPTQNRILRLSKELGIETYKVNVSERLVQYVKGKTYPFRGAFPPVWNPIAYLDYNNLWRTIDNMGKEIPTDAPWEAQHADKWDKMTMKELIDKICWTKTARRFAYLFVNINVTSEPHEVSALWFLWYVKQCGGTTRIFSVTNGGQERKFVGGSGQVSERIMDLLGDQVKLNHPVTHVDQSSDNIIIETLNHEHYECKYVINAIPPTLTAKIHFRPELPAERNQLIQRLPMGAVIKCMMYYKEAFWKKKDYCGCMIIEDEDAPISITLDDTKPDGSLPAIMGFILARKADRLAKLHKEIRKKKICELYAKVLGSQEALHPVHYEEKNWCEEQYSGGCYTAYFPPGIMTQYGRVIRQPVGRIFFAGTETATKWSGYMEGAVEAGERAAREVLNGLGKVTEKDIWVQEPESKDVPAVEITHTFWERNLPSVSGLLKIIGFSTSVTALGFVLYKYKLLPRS
Summary of the method: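 Recombinant hMAO-A (0.5 U/mL stock) or hMAO-B (0.64 U/mL stock) in phosphate buffer, preincubated with inhibitor (solutions 10^-3 to 10^-9 M in 2% DMSO) for 30 min at 37°C. Background-subtracted against DMSO control; quadruplicate.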

[4] = test system: Salmonella typhimurium; assay: Genotoxicity in Salmonella typhimurium TA100 assessed as increase in number of revertants at 1.25 mg/ml in presence of aroclor-1254-induced Sprague-Dawley rat liver microsomal S9 fraction by Ames-MPF assay relative to baseline; format: toxicity; details: salmonella enterica subsp. enterica serovar typhimurium, microsomes; summary of the method: as §1
[5] = test system: Salmonella typhimurium; assay: Genotoxicity in Salmonella typhimurium TA100 assessed as increase in number of revertants at 0.625 mg/ml in absence of aroclor-1254-induced Sprague-Dawley rat liver microsomal S9 fraction by Ames-MPF assay relative to baseline; format: toxicity; details: salmonella enterica subsp. enterica serovar typhimurium, microsomes; summary of the method: as §1
[6] = test system: Salmonella typhimurium; assay: Genotoxicity in Salmonella typhimurium TA100 assessed as increase in number of revertants at 0.156 mg/ml in presence of aroclor-1254-induced Sprague-Dawley rat liver microsomal S9 fraction by Ames-MPF assay relative to baseline; format: toxicity; details: salmonella enterica subsp. enterica serovar typhimurium, microsomes; summary of the method: as §1
[7] = test system: Salmonella typhimurium; assay: Genotoxicity in Salmonella typhimurium TA100 assessed as increase in number of revertants at 5 mg/ml in absence of aroclor-1254-induced Sprague-Dawley rat liver microsomal S9 fraction by Ames-MPF assay relative to baseline; format: toxicity; details: salmonella enterica subsp. enterica serovar typhimurium, microsomes; summary of the method: as §1
[8] = test system: Salmonella typhimurium; assay: Genotoxicity in Salmonella typhimurium TA98 assessed as increase in number of revertants at 5 mg/ml in presence of aroclor-1254-induced Sprague-Dawley rat liver microsomal S9 fraction by Ames-MPF assay relative to baseline; format: toxicity; details: salmonella enterica subsp. enterica serovar typhimurium, microsomes; summary of the method: as §1
[9] = biological target: T2, Amine oxidase [flavin-containing] B (Homo sapiens, UniProt P27338); assay: Non-competitive inhibition of recombinant human MAO-B expressed in baculovirus infected BTI insect cells using varying levels of tyramine as substrate pretreated for 30 mins followed by substrate addition measured for 30 mins by Line-weaver burk plot method
T2 sequence (P27338 whole entry): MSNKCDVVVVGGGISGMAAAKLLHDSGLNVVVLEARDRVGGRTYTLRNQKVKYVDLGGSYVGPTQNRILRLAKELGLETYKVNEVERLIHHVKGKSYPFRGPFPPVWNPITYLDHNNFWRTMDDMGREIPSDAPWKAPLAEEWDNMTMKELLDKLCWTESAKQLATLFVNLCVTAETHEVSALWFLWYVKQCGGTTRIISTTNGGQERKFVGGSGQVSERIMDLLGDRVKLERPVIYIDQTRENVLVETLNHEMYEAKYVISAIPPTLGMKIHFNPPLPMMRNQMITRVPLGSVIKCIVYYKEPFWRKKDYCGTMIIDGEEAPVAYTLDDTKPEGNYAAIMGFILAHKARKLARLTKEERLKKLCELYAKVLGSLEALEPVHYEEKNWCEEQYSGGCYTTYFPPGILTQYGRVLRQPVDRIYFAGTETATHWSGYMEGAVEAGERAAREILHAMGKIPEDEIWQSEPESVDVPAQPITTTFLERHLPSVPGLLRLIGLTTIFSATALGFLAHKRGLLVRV
Summary of the method: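 hMAO-B preincubated 30 min at 37°C with inhibitor at five concentrations. Working solution with tyramine at 20, 10, 5, 2.5, 1.25 and 0.625 µM then added, and fluorescence (Ex/Em 535/587 nm) followed for 30 min alongside an inhibitor-free run; quadruplicate. Inhibition type from Lineweaver-Burk plots; Ki from x-intercept of Vmax replotted against inhibitor concentration.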

Row | Structure (SMILES) | fold change (FC) [1] | fold change (FC) [2] | IC50 [3] [nM] | fold change (FC) [4] | fold change (FC) [5] | fold change (FC) [6] | fold change (FC) [7] | fold change (FC) [8] | Ki [9] [nM]
1 | C#CCn1c(-c2ccc(C(=O)N/N=C/c3ccc(F)cc3)cc2)nc2ccccc21 | 0.28 | 1.94 | 851 | 1.46 | 0.69 | 0.79 | 1.63 | 3.07 | –
2 | C#CCn1c(-c2ccc(C(=O)N/N=C/c3cccnc3)cc2)nc2ccccc21 | 0.68 | 0.07 | 9590 | 0.33 | 0.84 | 0.53 | 0.89 | 0 | 150 to 151
